Series [1] is described as follows: folding enthalpy; higher = less favourable; fluorescence melt of hairpins on a sequencing array, two-state fit. The settings on record: sodium 0.088 M. An outline of the steps:
(§1)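 To match UV melts, fitted temperatures were raised by 9.35 °C. These fits were bootstrapped two-state models that gave melting temperature and folding enthalpy, combined by inverse variance over four replicates. The input was normalised Cy3 fluorescence of library hairpins with annealed Cy3 and quencher oligos on a sequenced MiSeq flow cell, imaged in 50 mM Na-HEPES pH 8.0, 25 mM NaCl in 2.5 °C steps up to 60 °C.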

The nature of series [2]: melting temperature; fluorescence melt of hairpins on a sequencing array, two-state fit, raised by 9.35 °C to match UV melts. The conditions noted are these: sodium 0.088 M. The essentials: as §1

The source of these data is the array DNA melting data of Ke et al. (doi:10.1101/2024.01.08.574731).

Regarding GCTGACGAAAGTCGTAGC ((((((....)))..))), the folding enthalpy in series [1] was -21.6 kcal/mol. Also, the Tm in series [2] was determined as 47.1 °C.
The like results for AGAAGGAAACTTCT (((((....))))) were, in that order, -13.6 kcal/mol and 30.7 °C.
The like results for GATCTAACCATAGATC ((((((....)))))) were, in that order, -31.7 kcal/mol and 38.2 °C.
The like results for GTCCGTCGAAAGACGAC (((.(((....)))))) were, in that order, -13.4 kcal/mol and 50.6 °C.
For GATCACCAATGTGATC ((((((....)))))), the folding enthalpy in series [1] is -35.3 kcal/mol. Also, in series [2], the Tm was determined as 54.1 °C.
The like results for GATCCCTTGTGGGATC ((((((....)))))) were, in that order, -31 kcal/mol and 62.4 °C.
In the case of GGCTGATCGAAAGATGCC (((..(((....)))))), the folding enthalpy in series [1] was -22.6 kcal/mol. In addition, in series [2], the Tm is 43.9 °C.
Consider GATCAAACGGTTGATC ((((((....)))))), for which the folding enthalpy in series [1] was -36 kcal/mol. Further, the Tm in series [2] was found to be 44.2 °C.
The like results for GACAAACGAAAGTTAGTC (((.(((....))).))) were, in that order, -30.9 kcal/mol and 44.3 °C.
The like results for GAGCGCGAAAGCGAACTC ((((((....)))..))) were, in that order, -15.2 kcal/mol and 49 °C.
The like results for GAGGCACGAAAGTGTCTC (((.(((....))).))) were, in that order, -29 kcal/mol and 64.5 °C.
On to GGCTGCGAAAGCATGGCC ((((((....)))..))), for which the folding enthalpy in series [1] was -31.8 kcal/mol. For the same sequence, in series [2], the Tm stood at 54.6 °C.
Turning to GGTTCCACGAAAGTGACC (((..(((....)))))), in series [1], the folding enthalpy was -15.1 kcal/mol. Besides, the Tm in series [2] came to 31.6 °C.
The like results for GCAGACGGAAACGCCTGC ((((.((....)).)))) were, in that order, -51.1 kcal/mol and 56 °C.
Take TGTATGAAAATACA (((((....))))): the folding enthalpy in series [1] was -11 kcal/mol. Besides, the Tm in series [2] came to 34.5 °C.
The like results for GTGCGCGAAAGCGACAC ((((((....))).))) were, in that order, -16.9 kcal/mol and 63.8 °C.
The like results for GGCGACGAAAGTCGAGCC ((((((....)))..))) were, in that order, -15.9 kcal/mol and 55.8 °C.
For GATCTGTGGTCAGATC ((((((....)))))), the folding enthalpy in series [1] was -38.7 kcal/mol. Besides, in series [2], the Tm was determined as 49.6 °C.
On to GTCGACCGAAAGGTGGAC (((.(((....))).))), for which the folding enthalpy in series [1] was -42.1 kcal/mol. Also, in series [2], the Tm came out at 56.1 °C.
The like results for CGACGTCGGAAACGATCG (((..(((....)))))) were, in that order, -11.2 kcal/mol and 37 °C.
With GTTGGTCGAAAGACGAAC (((.(((....))).))), the folding enthalpy in series [1] was -29.9 kcal/mol. Further, the Tm in series [2] was found to be 48.1 °C.
On to GCGTCATACGC ((((...)))), for which, in series [1], the folding enthalpy is -20.1 kcal/mol. The Tm in series [2] worked out at 62.7 °C.
The like results for GATCCAGTGTGGATC ((((((...)))))) were, in that order, -33 kcal/mol and 51.6 °C.
Take GCCTCCGGAAACGGGGGC (((.(((....))).))): the folding enthalpy in series [1] is -31 kcal/mol. Besides, the Tm in series [2] turned out to be 67.1 °C.
The like results for GATCGGGGAAACCCGACC (.(((((....))))).) were, in that order, -13.6 kcal/mol and 43.5 °C.
The like results for GCTCTGCGAAAGCTGGGC ((.(.((....)).).)) were, in that order, -21.4 kcal/mol and 54.3 °C.
The like results for GCATGCCGAAAGGCTTGC (((.(((....))).))) were, in that order, -26.9 kcal/mol and 66.2 °C.
GCATCTTCGAAAGAATGC (((..(((....)))))): the folding enthalpy in series [1] is -23.2 kcal/mol. Besides, in series [2], the Tm was found to be 33.4 °C.
The like results for GCTCTGCGAAAGCTGCGC ((.(.((....)).).)) were, in that order, -18.4 kcal/mol and 44.2 °C.
The like results for GGGGACGAAAGTCTCCC ((((((....))).))) were, in that order, -23.9 kcal/mol and 60 °C.
As to GGGTTACGAAAGTACCC (((.(((....)))))), the folding enthalpy in series [1] was -31.5 kcal/mol. The Tm in series [2] was found to be 54.3 °C.
As for GTCTGGCGAAAGCCCGAC (((.(((....))).))), in series [1], the folding enthalpy was -25.7 kcal/mol. For the same sequence, the Tm in series [2] came out at 52.2 °C.
The like results for GCTGAACGAAAGTTGAGC (((.(((....))).))) were, in that order, -31.4 kcal/mol and 48.7 °C.
The like results for GGAACCGAAAGGTGATCC ((((((....)))..))) were, in that order, -14 kcal/mol and 42.8 °C.
The like results for GCTGATCGAAAGATAAGC (((.(((....))).))) were, in that order, -35.1 kcal/mol and 49.5 °C.
Consider GATCTCAGCGAGATC ((((((...)))))), for which the folding enthalpy in series [1] was -35.3 kcal/mol. The Tm in series [2] was determined as 56.6 °C.
The like results for GATCAGGATTCTGATC ((((((....)))))) were, in that order, -38.6 kcal/mol and 49.8 °C.
